Experimental data from different studies.
Each line is one published result; the experiments were not run side by side.
Target: Phosphatidylinositol 4,5-bisphosphate 3-kinase catalytic subunit gamma isoform (PIK3CG, Homo sapiens, UniProt P48736)

Compound	observed	action	method	concentration	measurement	result
Cn1cncc1[C@](O)(COc1ccc(C#N)cc1-c1ccc(OC(F)(F)F)cc1)c1ccc(C#N)cc1	cell-free assay	–	competition with immobilised ligand	1 µM	remaining binding	100%
Nc1ncc(-c2nc(N3CCOCC3)nc(N3CCOCC3)n2)c(C(F)F)n1	binding	–	competition with immobilised ligand	10 µM	remaining binding	0%
C#Cc1n[nH]c2c(-c3cn([C@@H](C)c4ccccn4)c(=O)[nH]c3=O)cc(F)cc12	enzyme activity	inhibitor	–	0.1 µM	inhibition	1.9%
Cn1cc(-c2cc(F)cc(N3CCn4c(cc5c4CCCC5)C3=O)c2CO)cc(Nc2ccc(N3CCN(C4COC4)CC3)cn2)c1=O	enzyme activity	inhibitor	–	0.1 µM	inhibition	5%
COc1ncccc1-c1cnn2ccc(N3CCN(C(=O)OC(C)C)CC3)nc12	binding	–	competition with immobilised ligand	1 µM	remaining binding	100%
N#CC1(c2ccccn2)CCN(Cc2cc(C(=O)O)c(=O)n3ccccc23)CC1	cell-free assay	–	competition with immobilised ligand	1 µM	remaining binding	91%
C#Cc1n[nH]c2c(-c3cn([C@@H](C)c4ccccc4)c(=O)[nH]c3=O)cc(F)cc12	enzyme activity	inhibitor	–	0.1 µM	inhibition	7.4%
Cc1nn(C)cc1-c1nc2c(N3CCN(Cc4ccc(Cl)cc4)CC3)c(Cl)cnc2[nH]1	binding	–	competition with immobilised ligand	1 µM	remaining binding	100%
Cn1cc(-c2cccc(N3CCc4c(sc5c4CC(C)(C)C5)C3=O)c2CO)cc(Nc2ccncn2)c1=O	enzyme activity	inhibitor	–	1 µM	inhibition	-1%
